Assay outcomes: PubChem BioAssay, Broad Institute
E-sel inducer = E-selectin induction on HUVECs; P16581; HUVEC E-selectin immunofluorescence imaging; normalized: neutral wells 0, TNF-alpha wells 100; activation, % at 7.58 µM; 260,000 tested, 0.37% active; AID 686992;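 active = mean E-selectin-positive cell signal at least 10% of the positive control, reached in at least 60% of replicates, without over 20% cell loss; inconclusive = no rule given, readout overlaps actives, possibly toxicity-flagged; inactive = the rest, including those meeting only one limit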
Target sequence (P16581 whole entry, looked up): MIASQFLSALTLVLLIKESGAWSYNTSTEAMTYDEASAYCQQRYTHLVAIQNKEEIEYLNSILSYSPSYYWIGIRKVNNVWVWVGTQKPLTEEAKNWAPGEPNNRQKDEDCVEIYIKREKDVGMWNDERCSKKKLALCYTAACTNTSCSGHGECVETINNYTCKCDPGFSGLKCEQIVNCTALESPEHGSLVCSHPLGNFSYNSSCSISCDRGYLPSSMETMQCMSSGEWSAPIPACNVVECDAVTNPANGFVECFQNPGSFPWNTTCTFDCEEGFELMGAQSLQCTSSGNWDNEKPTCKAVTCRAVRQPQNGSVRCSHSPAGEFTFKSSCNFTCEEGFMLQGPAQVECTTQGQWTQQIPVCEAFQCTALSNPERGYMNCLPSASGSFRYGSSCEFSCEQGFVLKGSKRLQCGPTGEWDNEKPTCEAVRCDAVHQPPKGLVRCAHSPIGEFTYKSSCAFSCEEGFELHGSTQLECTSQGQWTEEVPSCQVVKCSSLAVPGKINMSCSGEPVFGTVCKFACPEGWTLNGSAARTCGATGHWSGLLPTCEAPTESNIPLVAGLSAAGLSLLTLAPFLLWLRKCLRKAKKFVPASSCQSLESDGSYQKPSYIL
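Test system: HUVEC | Signal: Immunofluorescence imaging | Read-out: Percent E-selectin-positive cells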
CFTR F508del cor = correctors of CFTR F508del function in bronchial epithelial cells; CFBE cells, YFP halide quenching; stimulated with forskolin plus potentiator P3; % fluorescence drop versus neutral controls; activity (quench increase), % at 7.58 µM; 350,000 tested, 0.36% active;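 active = mean added fluorescence quench of at least 8% versus neutral control, with both replicates also reaching 8%; inconclusive = only one of the mean or replicate conditions met; inactive = mean below 8% and not both replicates reaching 8%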;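 note: cells transiently co-express mutant CFTR-F508del with the halide-sensitive YFP; corrector assay measuring rescue of mutant channel to the surface after 24 h compound exposure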
DENV2 CPE rescue = DENV2-induced cell death inhibition; DENV2-infected cells, cytopathic effect rescue, plate reader; CPE inhibition, % at 9.99 µM; 350,000 tested, 1.7% active; AID 651640; in the data active = CPE inhibition above about 20%, passing the limit was not always enough; inconclusive = no clear call, values can overlap the other calls; tested in BHK-21 cells
FGF22 binding = binders of recombinant human FGF22 by thermal shift; SYPRO orange fluorescence; percent of sucrose octasulfate shift, DMSO zero; AID 651658; 340,000 tested, 1.5% active; activity (Tm shift, normalised), % at 9.99 µM;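 active = mean Tm shift, scaled 0 neutral to 100 positive control, at about 1.3% or above, every replicate too, limit read from the data; inconclusive = no clear call, values can overlap the other calls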
ERAP1 inh = blocks human ERAP1 aminopeptidase activity | inhibition, % at 10.7 µM | recombinant ERAP1, Leu-AMC fluorescence, 60 min | Q9NZ08 | 340,000 tested, 0.15% active;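 active = mean replicate inhibition of at least 30%, or all replicates individually reaching that 30% level; inactive = mean below 30% and not every replicate reaching it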
Large screens that a line does not name were inactive; ! = not confirmed by another sample. Only some compounds are listed: those with a hit (about 3.7% of all), similar ones and a draw of the others.

Cc1noc(C)c1NC(=O)N[C@H]1C=C[C@H](CC(=O)Nc2ccccc2)O[C@H]1CO	none
Cc1[nH]c2ccccc2c1CC#N	none
O=C(N/N=C/c1c(O)ccc2ccccc12)C(=O)N1CCCC1	CFTR F508del cor 13
CC(C)(O)C#Cc1ccc([C@@H]2[C@@H](CO)N3CCCCN(C(=O)c4ccc(F)cc4)C[C@@H]23)cc1	DENV2 CPE rescue 83
O=C(N[C@H]1C=C[C@H](CC(=O)N2CCc3ccccc3C2)O[C@@H]1CO)C1CCOCC1	none (no result: FGF22 binding)
COc1ccc(CCN2C(=O)CS/C2=N\NC(=O)c2cccs2)cc1OC	FGF22 binding 44 (no result: E-sel inducer)
CCS(=O)(=O)NCC[C@@H]1CC[C@@H](NC(=O)C2CCC2)[C@H](CO)O1	none
Cc1c(C(=O)Nc2ccc(Cc3ccncc3)cc2)cccc1[N+](=O)[O-]	none (no result: CFTR F508del cor, DENV2 CPE rescue)
CCC(C)NC(=O)C(=O)NC1CCCC1 (configuration not stated)	FGF22 binding 44.1 (no result: E-sel inducer)
C[C@@H]1CN([C@@H](C)CO)C(=O)Cc2cc(NC(=O)Nc3ccc(C(F)(F)F)cc3)ccc2O[C@@H]1CN(C)C(=O)NC1CCCCC1	none
CCNC(=O)Nc1ccc2c(c1)C(=O)N(C)[C@@H]1CC[C@H](CC(=O)NCC3CC3)O[C@@H]1CO2	DENV2 CPE rescue inconclusive (no result: ERAP1 inh)
C[C@@H]1CN([C@@H](C)CO)C(=O)c2cc(C#Cc3cccc(F)c3)cnc2O[C@H]1CN(C)C(=O)C1CCCCC1	DENV2 CPE rescue 22!
COc1ccc(NC(=O)[C@@H](NC(N)=O)C(C)C)cc1Cl	FGF22 binding 44 (no result: E-sel inducer)
O=C(C[C@H]1CC[C@H]2[C@@H](COC[C@H](O)CN2C(=O)Cc2ccccc2)O1)NC1CCC1	DENV2 CPE rescue 37.7
CC(C)NC(=O)Nc1ccc2c(c1)C(=O)N([C@H](C)CO)C[C@@H](C)[C@H](CN(C)C(=O)Nc1ccc(C(F)(F)F)cc1)OCCCC[C@H](C)O2	DENV2 CPE rescue inconclusive
COc1cccc(-c2nnc(SCC(=O)NC3CCS(=O)(=O)C3)n2C)c1 (configuration not stated)	CFTR F508del cor 21
CC(c1ccncn1)N(C)Cc1nc(-c2ccc(C(F)(F)F)cc2)no1 (configuration not stated)	none
O=C(NCCc1ccccc1)C(=O)NC1CCCCC1	none (no result: E-sel inducer)
FC(F)(F)c1ccccc1Cc1c(-c2cccc(Br)c2)nc2ccc(Br)cn12	FGF22 binding 19.9
COC(=O)c1cn(NC(=O)Cn2nc([N+](=O)[O-])c(Cl)c2C)c(=O)c2ccccc12	none
CC(C)CC#Cc1ccc([C@@H]2[C@H](CO)N3CCCCN(S(=O)(=O)Cc4ccccc4)C[C@@H]23)cc1	DENV2 CPE rescue 23
Cc1ccc(NC(=O)c2cccs2)cc1[N+](=O)[O-]	FGF22 binding 44 (no result: E-sel inducer)
COc1ccccc1C#Cc1cnc2c(c1)C(=O)N([C@@H](C)CO)C[C@@H](C)[C@H](CN(C)C(C)=O)O2	none
CCOC(=O)N1CCN(C(=O)C2CCN(S(=O)(=O)c3ccc(F)cc3)CC2)CC1	FGF22 binding 43.2 (no result: DENV2 CPE rescue)
O=C(NCC[C@H]1CC[C@@H](NC(=O)c2cccnc2)[C@H](CO)O1)Nc1ccc(C(F)(F)F)cc1	none
CN1C(=O)c2ccccc2Cc2c(NCc3ccccc3)ncnc21	FGF22 binding 43
CN1C[C@@H]2[C@H](c3ccccc31)[C@@H](CO)N2C(=O)CN1CCOCC1	none (no result: ERAP1 inh)
CNC[C@@H]1Oc2c(NC(=O)NC(C)C)cccc2C(=O)N([C@@H](C)CO)C[C@H]1C	none (no result: FGF22 binding)
O=C(NC1CCCCC1)N1CC(=O)N2[C@H](CO)[C@@H](c3ccc(-c4ccccc4)cc3)[C@H]2C1	none (no result: FGF22 binding)
Cc1noc(C)c1NC(=O)N(C)C[C@@H]1Oc2ccc(NS(=O)(=O)c3ccc(Cl)cc3)cc2CC(=O)N([C@@H](C)CO)C[C@H]1C	none
O=C(Nc1ccc(F)cc1)N[C@H]1CC[C@H](CCn2cc(-c3ccc(F)cc3)nn2)O[C@H]1CO	none
COc1ccc(NC(=S)NCc2ccc3c(c2)OCO3)cc1	FGF22 binding 43.2 (no result: E-sel inducer, CFTR F508del cor)
O=[N+]([O-])c1cccc2c(S(=O)(=O)N3CCCCC3)cccc12	DENV2 CPE rescue 53
CCCCn1nc(C(=O)Nc2ccc3c(c2)OCO3)c2ccccc2c1=O	DENV2 CPE rescue 36
O=C(CN1CCCC1)N/N=C/c1c(O)ccc2ccccc12	CFTR F508del cor 10.0 (no result: E-sel inducer, FGF22 binding)
C[C@H]1CCCCO[C@@H](CN(C)C(=O)Nc2ccccc2)[C@@H](C)CN([C@@H](C)CO)C(=O)c2cc(NC(=O)Nc3ccc(C(F)(F)F)cc3)ccc2O1	DENV2 CPE rescue 36 (no result: ERAP1 inh)
CN(Cc1ccon1)Cc1cn[nH]c1-c1ccc(-c2ccccc2)cc1	FGF22 binding 43.1 (no result: E-sel inducer, DENV2 CPE rescue)
CC(C)NS(=O)(=O)c1ccc(OCC(=O)Nc2cccc(F)c2)cc1	FGF22 binding 43
COc1ccc(/C=C(\NC(=O)c2ccccc2)C(=O)OCC2CCCN3CCCCC23)cc1OC (configuration not stated)	FGF22 binding 44 (no result: E-sel inducer)
CN1CCN(C(=O)C[C@H]2CC[C@H]3[C@@H](COC[C@H](O)CN3Cc3ccc4c(c3)OCO4)O2)CC1	DENV2 CPE rescue 56
CCc1nnc(NC(=O)c2ccc(F)c(S(=O)(=O)N3CCCCC3)c2)s1	DENV2 CPE rescue 68.6
Cc1cc(C)c2nc(Cl)c(CN(Cc3ccco3)C(=O)Nc3ccccc3C)cc2c1	CFTR F508del cor 11 (no result: E-sel inducer)
COc1ccc(N=C2NC(=O)/C(=C/c3ccc(O)c(OC)c3)S2)cc1	none (no result: CFTR F508del cor)
C[C@@H]1CCCCO[C@H](CN(C)C(=O)Nc2ccc(C(F)(F)F)cc2)[C@@H](C)CN([C@@H](C)CO)C(=O)c2cc(NC(=O)Cc3ccccc3)ccc2O1	DENV2 CPE rescue 42 (no result: ERAP1 inh)
CC[C@H](C)[C@H](NC(N)=O)C(=O)NCCc1ccc(OC)c(OC)c1	FGF22 binding 43
COc1ccc2c3c([nH]c2c1)[C@H](CO)N(C(=O)Nc1ccc(F)cc1)CC31CN(S(=O)(=O)c2cn(C)cn2)C1	none
O=c1cc(CSc2nnc(-c3ccccc3)o2)c2ccccc2[nH]1	DENV2 CPE rescue 76.4 (no result: E-sel inducer)
C[C@H](CO)N1C[C@H](C)[C@@H](CN(C)C(=O)Nc2ccccc2)Oc2ncc(C#CC3CC3)cc2C1=O	none
O=C(C[C@H]1C[C@@H]2c3cc(NC(=O)Nc4ccccc4F)ccc3O[C@@H]2[C@@H](CO)O1)NC1CCCC1	DENV2 CPE rescue 23
